High-throughput results deposited in PubChem BioAssay by several laboratories.
KLF5 inhibitor: suppresses KLF5 promoter-driven expression | 290,000 compounds, 0.23% hits | AID 1700 | DLD-1 KLF5 promoter-luciferase reporter, luminescence | inhibition, % at 5 µM;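 active = inhibition above a per-plate limit of that plate's mean compound inhibition plus 3 SD, cut at about 60% in these data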;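 note: 0% = DMSO wells and 100% = LY294002 at 200 µM; higher means less KLF5 promoter-driven luciferase light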
b-catenin transl: beta-catenin nuclear translocation modulation | 190,000 compounds, 0.3% hits | HeLa beta-catenin nuclear translocation, immunofluorescence imaging | nuclear translocation activity, % at 5 µM;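 active = nuclear translocation activity above 50% at 5 µM, with a well cell count of 50 or more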;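 note: per-cell ratio of nuclear to cytoplasmic median beta-catenin stain intensity; plate controls were DMSO negative control for no effect and GSK-3 inhibitor IX positive control for full effect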
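assay system = human HeLa cells, endogenous beta-catenin | times = compound treatment 24 h, 37°C, 5% CO2 | detection = Anti-beta-catenin immunofluorescence on PFA-fixed, Triton-permeabilized cells, DAPI nuclei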
MT stabilize HCS: microtubule stabilizers in HeLa cells; % tubulin-high responders, % at 10 µM; AID 2205; HeLa tubulin immunostaining HCS, 24 h; share of cells brighter than vehicle mean+2SD; 200,000 compounds, 0.83% hits;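 active = plate Z-score above 3 for both tubulin-high and condensed-nucleus cell shares, with cell loss under 80%, at 10 µM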;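 note: anti alpha tubulin signal scored within the nucleus-defined area of each cell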
IEC-6 cytotox: kills IEC-6 intestinal cells in KLF5 counter-screen. IEC-6 cytotoxicity, luminescence viability. inhibition, % at 5 µM. 290,000 compounds, 0.78% hits. AID 1825;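 note: 0% = plate median of test compound wells and 100% = cytotoxic reference compound wells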
BaF3 parental: counter-screen for JAK2V617F inhibitors: parental Ba/F3 viability inhibitors | CellTiter-Glo ATP luminescence | inhibition, % at 5.6 µM | 220,000 compounds, 1.1% hits | AID 1486;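 active = inhibition above a per-campaign cutoff, the mean inhibition of all tested compounds plus 3 SD, cut at about 27% in these data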;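 note: 0% = DMSO wells and 100% = JAK Inhibitor I control wells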
Ba/F3 V617F tox: loss of viability in JAK2V617F-driven Ba/F3 cells. 220,000 compounds, 1.1% hits. AID 1446. inhibition, % at 5.6 µM. Ba/F3 EpoR-JAK2V617F viability, ATP luminescence;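 active = inhibition above the campaign mean plus 3 SD over all tested compounds, cut at about 24% in these data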;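 note: cytokine-independent growth of Ba/F3 cells driven by EpoR plus mutant JAK2; 0% = DMSO-treated cells and 100% = JAK inhibitor I control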
IEC-6 cytotox cf: confirmation of cytotoxic compounds in rat IEC-6 intestinal epithelial cells | shares compounds with IEC-6 cytotox | IEC-6 rat intestinal epithelial viability, luminescence | inhibition, % at 5 µM | 1,900 compounds, 63% hits;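 note: 0% = vehicle and 100% = reference cytotoxic drug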
Active calls of the source: *; nt = no result given. Rows were chosen to be rich in hits. Some 2.1% of all compounds tested hit in one or more screens of this group. Cut-off read from the data, not from the text of the source, unless noted: active = inhibition above about 22%; inactive = the rest.

SMILES	KLF5 inhibitor	b-catenin transl	MT stabilize HCS	IEC-6 cytotox	BaF3 parental	Ba/F3 V617F tox	IEC-6 cytotox cf
COc1ccccc1-c1noc(-c2ccccc2C(=O)NCC2CCCO2)n1 (configuration not stated)	-15	nt	nt	3	nt	nt	nt
Cn1cnc([N+](=O)[O-])c1Sc1ncnc2nc[nH]c12	-5	2	nt	35*	29*	56*	47*
O=C(CSc1cccc[n+]1[O-])Nc1ccccc1Oc1ccccc1	-10	-2	2	24*	8	3	6
Cc1ccc(C2NC(=O)c3ccccc3N2)s1 (configuration not stated)	43	94*	43*	73*	80*	83*	8
Cc1cccc(-n2c(SCC(=O)Nc3ncc(Cl)cc3Cl)nc3ccccc32)c1	28	1	2	67*	7	2	47*
O=C(NNc1ccccc1)C(=O)NNS(=O)(=O)c1ccc(CCCl)cc1	23	3	nt	44*	1	-1	11
O=C(NCC(c1cccs1)N1CCOCC1)c1ccc(Cl)s1 (configuration not stated)	38	nt	54*	72*	69*	74*	49*
CC1=NN(c2nc3ccccc3[nH]2)C(=O)/C1=C/N(C)C	-2	-1	3	40*	53*	58*	68*
O=C(CCC(=O)c1cccs1)NCc1cccnc1	-12	1	9	6	4	4	nt
CCCCSc1nc2sc3c(c2c(=O)n1-c1ccccc1)CCN(C)C3	-30	nt	nt	-3	nt	nt	nt
CCS(=O)(=O)c1ncc(Cl)c(C(=O)Nc2ccc(C)cc2)n1	20	nt	nt	75*	nt	nt	42*
Cc1cc(C)c2c(=O)[nH]c(SCC(=O)N3CCOCC3)nc2n1	-45	-1	2	-2	1	-2	nt
O=[N+]([O-])CC(c1ccc(F)cc1)c1c[nH]c2ccccc12 (configuration not stated)	32	nt	nt	47*	nt	nt	29*
S=C1NCCOCCNC(=S)NCCOCCOCCOCCN1	-8	5	3	1	7	1	nt
CCOC(=O)N1CCc2c(sc3c2c(=O)n(-c2ccc(CC)cc2)c(=O)n3CC(=O)NCC2CCCO2)C1 (configuration not stated)	-2	nt	nt	26*	nt	nt	8
CCC(NC(=O)NNC(=O)c1ccncc1)(C(F)(F)F)C(F)(F)F	-12	2	nt	1	-1	0	nt
COc1ccc(C2=Nc3cccc4cccc(c34)N2)cc1	-19	-2	2	4	-3	-4	nt
Cc1cc(C)c2c(c1)N[C@H](c1cccs1)[C@@H]1CCO[C@H]21	-12	1	nt	5	2	-3	nt
CCOCCCNC(=O)c1cc2c(=O)n(CC)c3ccccc3c2s1	-57	nt	nt	22*	nt	nt	7
COc1ccc(-n2cc(-c3ccc(C)cc3)[n+]3c2SCC3)cc1	0	1	7	27*	71*	94*	21
COc1ccc(NC(=O)/C(=C\c2cccs2)NC(=O)c2ccco2)cc1	-22	0	2	-1	13	2	nt
COc1ccc(S(=O)(=O)N2CCCC(C(=O)NCCc3ccccc3)C2)cc1 (configuration not stated)	-21	nt	nt	-3	nt	nt	nt
CCCCCCn1ccc(=N)cc1	6	2	3	28*	69*	92*	26*
Cc1[nH]c2ccc(-c3n[nH]c(=S)n3-c3ccccc3)cc2c1C	-32	-7	4	49*	3	-2	32*
CN1CCN(/N=C/c2nc(-c3ccccc3)n3ccccc23)CC1	2	0	2	-6	0	-3	nt
SMILES	KLF5 inhibitor	b-catenin transl	MT stabilize HCS	IEC-6 cytotox	BaF3 parental	Ba/F3 V617F tox	IEC-6 cytotox cf
COc1ccc(-c2cc(C(F)(F)F)nc(SCC(=O)NCc3cccs3)n2)cc1OC	-11	-1	2	0	5	3	nt
CCC1=Nc2cc(C(=O)NCC3CCCO3)ccc2Sc2ccc(Br)cc21 (configuration not stated)	9	42	21	28*	15	-1	31*
CCOC(=O)c1[nH]c(C)c(C(=O)Nc2ccc(C)cc2C)c1C	38	8	16*	51*	52*	59*	48*
O=C(NCc1cccnc1)c1ccc(NC(=O)c2ccc(Br)cc2)cc1	-29	nt	nt	89*	nt	nt	43*
CC1(C)CC(=O)C2=C(C1)NC(Nc1nc3ccccc3o1)=NC21CCCC1	-8	0	3	0	2	0	nt
O=C(Nc1ccccc1SCC1CSc2nc3ccccc3c(=O)n21)c1ccccc1Cl (configuration not stated)	7	-1	2	60*	4	-3	26*
O=C(CCCl)Nc1nc2c(s1)CCc1ccccc1-2	-14	nt	nt	30*	nt	nt	18
NC(=O)c1oc2ccccc2c1NC(=O)c1ccc([N+](=O)[O-])o1	18	nt	nt	100*	nt	nt	57*
CCC(=O)Nc1ccccc1C(=O)C(=O)Nc1ccccc1	-9	2	2	7	5	4	nt
Cc1cc(C)n(CC(O)COc2ccc(F)cc2)n1 (configuration not stated)	-7	nt	nt	-8	nt	nt	nt
O=C(Cc1ccc(NC2=NC3CS(=O)(=O)CC3S2)cc1)N1CCN(c2ccc(F)cc2)CC1 (configuration not stated)	4	nt	nt	0	nt	nt	nt
CC(=O)c1cccc(S(=O)(=O)NC2CCSc3ccccc32)c1 (configuration not stated)	-1	nt	nt	3	nt	nt	nt
CCN(CC)CCCN(C(=O)c1ccc(OC)cc1)c1nc(-c2ccc(OC)cc2)cs1	-14	nt	nt	13	nt	nt	nt
CCOc1c(Cl)cc(C(=O)Nc2ccccc2C(=O)O)cc1Cl	-77	-4	2	37*	27*	25*	17
CCCC(=O)Nc1nc2ccc(S(=O)(=O)N3CCCCC3)cc2s1	49	7	5	54*	79*	80*	59*
CCOC(=O)C1C(=O)NC(c2ccccc2)=NC1c1ccc(F)cc1 (configuration not stated)	19	nt	2	6	0	-4	nt
C=CCn1c(N2C(=O)CC(Cc3ccccc3)C2=O)nc2ccccc21 (configuration not stated)	-15	-2	2	-2	7	-1	nt
COc1cccc(NC(=O)c2nc(S(C)(=O)=O)ncc2Cl)c1	30	nt	nt	100*	nt	nt	17
O=C(Nc1ccccc1SCC1CSc2nc3ccccc3c(=O)n21)c1cccc(Cl)c1 (configuration not stated)	30	10	1	69*	5	3	42*
COc1ccc(-n2c(=S)[nH]c3cc(C(=O)Nc4ccc(F)cc4)ccc3c2=O)c(OC)c1	50	nt	nt	32*	nt	nt	18
